Laboratory results from ChEMBL document CHEMBL1124999, “3-Phenyl analogues of 2-[[[2-(2,6-dimethoxyphenoxy)ethyl]amino]-methyl]-1,4-benzodioxan (WB 4101) as highly selective alpha 1-adrenoceptor antagonists” (J Med Chem, 1990).

Experiments:
[1] = molecular target: T1, Adrenergic receptor alpha-2 (Rattus norvegicus, UniProt P22086+P19328+P22909); experiment: pA2 value was measured in Alpha-2 adrenergic receptor against clonidine in rat vas deferens.
T1 sequence (P22086 whole entry): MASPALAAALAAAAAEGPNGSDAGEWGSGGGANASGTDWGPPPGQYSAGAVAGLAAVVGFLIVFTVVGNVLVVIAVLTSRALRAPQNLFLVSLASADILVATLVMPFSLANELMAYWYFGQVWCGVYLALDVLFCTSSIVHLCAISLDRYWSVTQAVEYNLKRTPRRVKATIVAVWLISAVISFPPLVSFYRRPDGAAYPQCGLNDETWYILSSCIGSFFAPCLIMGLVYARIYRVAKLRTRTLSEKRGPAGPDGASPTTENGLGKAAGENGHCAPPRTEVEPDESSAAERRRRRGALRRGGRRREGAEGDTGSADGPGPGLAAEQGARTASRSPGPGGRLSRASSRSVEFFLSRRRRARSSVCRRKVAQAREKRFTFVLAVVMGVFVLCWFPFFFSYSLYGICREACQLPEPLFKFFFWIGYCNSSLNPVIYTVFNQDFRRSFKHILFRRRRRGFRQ
T1 sequence (P19328 whole entry): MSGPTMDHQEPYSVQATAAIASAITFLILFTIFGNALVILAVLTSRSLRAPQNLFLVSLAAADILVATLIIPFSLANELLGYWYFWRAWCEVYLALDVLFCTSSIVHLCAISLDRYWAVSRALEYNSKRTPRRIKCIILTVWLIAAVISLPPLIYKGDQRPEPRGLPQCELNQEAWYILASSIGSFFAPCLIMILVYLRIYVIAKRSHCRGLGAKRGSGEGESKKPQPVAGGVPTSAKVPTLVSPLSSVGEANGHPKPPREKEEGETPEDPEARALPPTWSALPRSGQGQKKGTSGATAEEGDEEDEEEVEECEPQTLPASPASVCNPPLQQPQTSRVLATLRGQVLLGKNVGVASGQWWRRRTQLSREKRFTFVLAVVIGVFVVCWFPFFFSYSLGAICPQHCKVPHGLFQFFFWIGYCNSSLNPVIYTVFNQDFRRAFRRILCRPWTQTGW
T1 sequence (P22909 whole entry): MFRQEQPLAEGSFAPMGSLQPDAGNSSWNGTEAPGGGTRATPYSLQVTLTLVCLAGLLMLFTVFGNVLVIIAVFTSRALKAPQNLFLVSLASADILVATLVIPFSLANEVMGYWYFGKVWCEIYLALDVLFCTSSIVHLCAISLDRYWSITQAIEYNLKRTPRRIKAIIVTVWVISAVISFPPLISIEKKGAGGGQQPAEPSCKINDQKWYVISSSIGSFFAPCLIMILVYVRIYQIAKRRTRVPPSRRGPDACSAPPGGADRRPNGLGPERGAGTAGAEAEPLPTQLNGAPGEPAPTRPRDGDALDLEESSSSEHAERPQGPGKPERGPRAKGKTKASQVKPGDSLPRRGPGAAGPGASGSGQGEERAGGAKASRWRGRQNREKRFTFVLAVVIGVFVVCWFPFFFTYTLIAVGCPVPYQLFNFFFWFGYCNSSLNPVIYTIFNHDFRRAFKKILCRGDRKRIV
Procedure, shortened: (§1)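 Schild analysis with slope constrained to -1.0. Log(DR−1) was measured at three antagonist concentrations for α1 (norepinephrine) and four for α2 (clonidine), each tested at least five times. DR is the agonist ED50 with antagonist divided by that without. Curve parallelism was checked by linear regression (p < 0.05). Values are ± standard error of estimate.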

[2] = molecular target: T2, Adrenergic receptor alpha-1 (Rattus norvegicus, UniProt P15823+P23944+P43140); experiment: pA2 value was measured in Alpha-1 adrenergic receptor against norepinephrine in rat vas deferens.; procedure, shortened: as §1
T2 sequence (P15823 whole entry): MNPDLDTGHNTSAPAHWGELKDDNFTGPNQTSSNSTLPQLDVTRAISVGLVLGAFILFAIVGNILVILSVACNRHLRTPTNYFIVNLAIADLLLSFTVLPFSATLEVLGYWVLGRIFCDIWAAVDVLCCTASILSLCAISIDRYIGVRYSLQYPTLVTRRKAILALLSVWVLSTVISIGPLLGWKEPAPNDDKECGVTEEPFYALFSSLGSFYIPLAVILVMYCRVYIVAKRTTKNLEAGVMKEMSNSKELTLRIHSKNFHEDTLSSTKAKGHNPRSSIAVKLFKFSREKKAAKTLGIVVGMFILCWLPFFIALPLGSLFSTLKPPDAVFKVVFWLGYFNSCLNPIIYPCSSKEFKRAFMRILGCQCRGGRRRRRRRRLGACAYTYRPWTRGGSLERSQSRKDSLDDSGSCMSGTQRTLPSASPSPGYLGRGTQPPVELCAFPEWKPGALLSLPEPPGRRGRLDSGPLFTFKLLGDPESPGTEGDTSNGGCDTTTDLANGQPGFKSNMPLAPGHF
T2 sequence (P23944 whole entry): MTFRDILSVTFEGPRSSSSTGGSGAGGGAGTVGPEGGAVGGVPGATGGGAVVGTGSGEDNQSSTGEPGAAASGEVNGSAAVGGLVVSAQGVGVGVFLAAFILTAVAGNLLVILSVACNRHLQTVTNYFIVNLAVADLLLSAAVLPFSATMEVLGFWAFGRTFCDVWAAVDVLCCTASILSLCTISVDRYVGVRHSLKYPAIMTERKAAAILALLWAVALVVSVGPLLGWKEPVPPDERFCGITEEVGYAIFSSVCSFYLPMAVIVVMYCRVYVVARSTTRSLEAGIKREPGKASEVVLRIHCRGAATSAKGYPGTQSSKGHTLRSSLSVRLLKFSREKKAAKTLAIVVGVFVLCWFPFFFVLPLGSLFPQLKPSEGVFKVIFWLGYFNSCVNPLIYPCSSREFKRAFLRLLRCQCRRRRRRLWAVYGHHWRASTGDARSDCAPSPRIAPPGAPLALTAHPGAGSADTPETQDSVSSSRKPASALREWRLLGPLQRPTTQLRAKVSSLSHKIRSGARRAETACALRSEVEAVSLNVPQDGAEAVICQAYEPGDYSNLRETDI
T2 sequence (P43140 whole entry): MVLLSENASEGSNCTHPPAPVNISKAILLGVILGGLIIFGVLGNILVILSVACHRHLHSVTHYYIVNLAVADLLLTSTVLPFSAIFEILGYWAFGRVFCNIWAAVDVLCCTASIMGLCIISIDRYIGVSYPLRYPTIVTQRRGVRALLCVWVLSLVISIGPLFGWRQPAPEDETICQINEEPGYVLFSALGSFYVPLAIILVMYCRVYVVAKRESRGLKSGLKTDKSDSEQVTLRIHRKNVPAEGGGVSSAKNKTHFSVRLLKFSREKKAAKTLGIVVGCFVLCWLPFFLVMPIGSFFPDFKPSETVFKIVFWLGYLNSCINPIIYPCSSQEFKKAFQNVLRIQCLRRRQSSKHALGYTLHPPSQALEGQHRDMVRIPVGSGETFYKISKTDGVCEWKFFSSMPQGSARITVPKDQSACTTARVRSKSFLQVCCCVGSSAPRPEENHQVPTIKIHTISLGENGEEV

[3] = Selectivity ratio (alpha1/alpha2) of the compound
Procedure, shortened: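 α1/α2 selectivity is the antilog of the difference between pA2 at α1- and α2-adrenoreceptors. Each pA2 comes from Schild plots against norepinephrine (α1) or clonidine (α2).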

[4] = molecular target: T2, Adrenergic receptor alpha-1; experiment: pIC50 value was measured in Alpha-1 adrenergic receptor against norepinephrine in rat vas deferens.
[5] = molecular target: T1, Adrenergic receptor alpha-2; experiment: pA2 value was measured in aAlpha-2 adrenergic receptor against clonidine in rat vas deferens.; procedure, shortened: as §1

pA2 [1]	pA2 [2]	Selectivity ratio [3]	pIC50 [4]	pA2 [5]	SMILES
4.22	8.59	23400	–	–	COc1cccc(OC)c1OCCNC[C@H]1Oc2ccccc2O[C@@H]1c1ccccc1
4.85	8.27	2630	–	–	COc1cccc(OC)c1OCCNC[C@H]1C(=O)c2ccccc2O[C@@H]1c1ccccc1
4.49	–	6	5.29	–	COc1cccc(OC)c1OCCNC[C@H]1Oc2ccccc2O[C@H]1c1ccccc1
–	9.3	–	–	6.4	COc1cccc(OC)c1OCCNC[C@H]1Oc2ccccc2OC1c1ccccc1 (stereo partly specified)
